Source: ChEMBL document CHEMBL3779892, “Increasing the binding affinity of VEGFR-2 inhibitors by extending their hydrophobic interaction with the active site: Design, synthesis and biological evaluation of 1-substituted-4-(4-methoxybenzyl)phthalazine derivatives” (Eur J Med Chem, 2016)

Assays:
Format in all cases: functional
[1] = Growth inhibition of human SNB75 cells at 10 uM after 48 hrs by sulforhodamine B assay; details: SNB-75, 48 h, read-out: GI
Summary of the method: (§1)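 Run at NCI on the 60-line panel. Cells grown in RPMI 1640 with 5% FBS and 2 mM L-glutamine, plated at 5000–40,000 cells/well by doubling time, and held 24 h at 37 °C before dosing. Drug (DMSO stock) given at a single final 10 µM in triplicate wells for 48 h. Adherent cells fixed with cold TCA (10% final), suspension cells with 16% TCA. SRB stain read at 515 nm. Percent growth from Tz, C and Ti.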

[2] = tested on: SN12C; test: Growth inhibition of human SN12C cells at 10 uM after 48 hrs by sulforhodamine B assay; details: read-out: GI; summary of the method: as §1
[3] = Growth inhibition of human OVCAR5 cells at 10 uM after 48 hrs by sulforhodamine B assay; details: OVCAR-5, 48 h, read-out: GI; summary of the method: as §1
[4] = Growth inhibition of human DU145 cells at 10 uM after 48 hrs by sulforhodamine B assay; details: DU-145, 48 h, read-out: GI; summary of the method: as §1
[5] = tested on: M14; test: Growth inhibition of human M14 cells at 10 uM after 48 hrs by sulforhodamine B assay; details: M14, 48 h, read-out: GI; summary of the method: as §1
[6] = Growth inhibition of human TK10 cells at 10 uM after 48 hrs by sulforhodamine B assay; details: TK-10, 48 h, read-out: GI
Summary of the method: (§2)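 NCI-60 panel, adherent cells grown in RPMI 1640 with 5% FBS and 2 mM L-glutamine, plated at 5000–40,000 cells/well and preincubated 24 h at 37 °C, 5% CO2. 10 µM final compound from DMSO stock, triplicate wells, 48 h. Fixed with cold TCA (10% final, 60 min, 4 °C) and stained with 0.4% SRB. Absorbance read at 515 nm; growth calculated against time-zero and control wells.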

[7] = tested on: K562; test: Growth inhibition of human K562 cells at 10 uM after 48 hrs by sulforhodamine B assay; details: K562, 48 h, read-out: GI; summary of the method: as §1
[8] = Growth inhibition of human SF539 cells at 10 uM after 48 hrs by sulforhodamine B assay; details: SF-539, 48 h, read-out: GI; summary of the method: as §1
[9] = tested on: MDA-MB-468; test: Growth inhibition of human MDA-MB-468 cells at 10 uM after 48 hrs by sulforhodamine B assay; details: MDA-MB-468, 48 h, read-out: GI; summary of the method: as §1
[10] = Growth inhibition of human Caki1 cells at 10 uM after 48 hrs by sulforhodamine B assay; details: CAKI-1, 48 h, read-out: GI; summary of the method: as §1
[11] = tested on: MDA-MB-231; test: Growth inhibition of human MDA-MB-231 cells at 10 uM after 48 hrs by sulforhodamine B assay; details: MDA-MB-231, 48 h, read-out: GI; summary of the method: as §1
[12] = Growth inhibition of human RPMI8226 cells at 10 uM after 48 hrs by sulforhodamine B assay; details: RPMI-8226, 48 h, read-out: GI; summary of the method: as §1
[13] = Growth inhibition of human SF295 cells at 10 uM after 48 hrs by sulforhodamine B assay; details: SF-295, 48 h, read-out: GI; summary of the method: as §1
[14] = Growth inhibition of human HOP62 cells at 10 uM after 48 hrs by sulforhodamine B assay; details: HOP-62, 48 h, read-out: GI; summary of the method: as §1
[15] = tested on: NCI-H322M; test: Growth inhibition of human NCI-H322M cells at 10 uM after 48 hrs by sulforhodamine B assay; details: read-out: GI; summary of the method: as §1
[16] = tested on: KM12; test: Growth inhibition of human KM12 cells at 10 uM after 48 hrs by sulforhodamine B assay; details: KM12, 48 h, read-out: GI; summary of the method: as §1
[17] = Growth inhibition of human UO31 cells at 10 uM after 48 hrs by sulforhodamine B assay; details: UO-31, 48 h, read-out: GI; summary of the method: as §2
[18] = tested on: A498; test: Growth inhibition of human A498 cells at 10 uM after 48 hrs by sulforhodamine B assay; details: A498, 48 h, read-out: GI; summary of the method: as §1
[19] = tested on: MDA-MB-435; test: Growth inhibition of human MDA-MB-435 cells at 10 uM after 48 hrs by sulforhodamine B assay; details: MDA-MB-435, 48 h, read-out: GI; summary of the method: as §1
[20] = Growth inhibition of human UACC257 cells at 10 uM after 48 hrs by sulforhodamine B assay; details: UACC-257, 48 h, read-out: GI; summary of the method: as §2
[21] = Growth inhibition of human Hs 578T cells at 10 uM after 48 hrs by sulforhodamine B assay; details: read-out: GI; summary of the method: as §1
[22] = tested on: NCI-H23; test: Growth inhibition of human NCI-H23 cells at 10 uM after 48 hrs by sulforhodamine B assay; details: NCI-H23, 48 h, read-out: GI; summary of the method: as §1
[23] = Growth inhibition of human OVCAR4 cells at 10 uM after 48 hrs by sulforhodamine B assay; details: OVCAR-4, 48 h, read-out: GI; summary of the method: as §1
[24] = tested on: HT-29; test: Growth inhibition of human HT-29 cells at 10 uM after 48 hrs by sulforhodamine B assay; details: HT-29, 48 h, read-out: GI; summary of the method: as §1
[25] = tested on: NCI-H460; test: Growth inhibition of human NCI-H460 cells at 10 uM after 48 hrs by sulforhodamine B assay; details: NCI-H460, 48 h, read-out: GI; summary of the method: as §1
[26] = tested on: T47D; test: Growth inhibition of human T47D cells at 10 uM after 48 hrs by sulforhodamine B assay; details: read-out: GI; summary of the method: as §2
[27] = tested on: A549; test: Growth inhibition of human A549 cells at 10 uM after 48 hrs by sulforhodamine B assay; details: A549, 48 h, read-out: GI; summary of the method: as §1
[28] = Growth inhibition of human LOXIMVI cells at 10 uM after 48 hrs by sulforhodamine B assay; details: LOX IMVI, read-out: GI; summary of the method: as §1
[29] = tested on: MCF7; test: Growth inhibition of human MCF7 cells at 10 uM after 48 hrs by sulforhodamine B assay; details: MCF7, 48 h, read-out: GI; summary of the method: as §1
[30] = Growth inhibition of human NCI-ADR-RES cells at 10 uM after 48 hrs by sulforhodamine B assay; details: read-out: GI; summary of the method: as §1
[31] = tested on: SK-MEL-28; test: Growth inhibition of human SK-MEL-28 cells at 10 uM after 48 hrs by sulforhodamine B assay; details: SK-MEL-28, 48 h, read-out: GI; summary of the method: as §1
[32] = tested on: NCI-H522; test: Growth inhibition of human NCI-H522 cells at 10 uM after 48 hrs by sulforhodamine B assay; details: NCI-H522, 48 h, read-out: GI; summary of the method: as §1
[33] = Growth inhibition of human OVCAR8 cells at 10 uM after 48 hrs by sulforhodamine B assay; details: OVCAR-8, 48 h, read-out: GI; summary of the method: as §1
[34] = tested on: CCRF-CEM; test: Growth inhibition of human CCRF-CEM cells at 10 uM after 48 hrs by sulforhodamine B assay; details: read-out: GI; summary of the method: as §1
[35] = Growth inhibition of human SNB19 cells at 10 uM after 48 hrs by sulforhodamine B assay; details: SNB-19, 48 h, read-out: GI; summary of the method: as §1
[36] = Growth inhibition of human PC3 cells at 10 uM after 48 hrs by sulforhodamine B assay; details: PC-3, 48 h, read-out: GI; summary of the method: as §1

| SMILES | inhibition of growth at 10 µM [1] | inhibition of growth at 10 µM [2] | inhibition of growth at 10 µM [3] | inhibition of growth at 10 µM [4] | inhibition of growth at 10 µM [5] | inhibition of growth at 10 µM [6] | inhibition of growth at 10 µM [7] | inhibition of growth at 10 µM [8] | inhibition of growth at 10 µM [9] | inhibition of growth at 10 µM [10] | inhibition of growth at 10 µM [11] | inhibition of growth at 10 µM [12] | inhibition of growth at 10 µM [13] | inhibition of growth at 10 µM [14] | inhibition of growth at 10 µM [15] | inhibition of growth at 10 µM [16] | inhibition of growth at 10 µM [17] | inhibition of growth at 10 µM [18] | inhibition of growth at 10 µM [19] | inhibition of growth at 10 µM [20] | other results |
| --- | --- | --- | --- | --- | --- | --- | --- | --- | --- | --- | --- | --- | --- | --- | --- | --- | --- | --- | --- | --- | --- |
| COc1ccc(Cc2nnc(Nc3ccc(Cl)c(C(F)(F)F)c3)c3ccccc23)cc1 | < 30% | 46% | 33% | 37% | 48% | 40% | 60% | 42% | 54% | 35% | 40% | 94% | 49% | < 30% | 37% | 52% | 63% | 46% | < 30% | < 30% | inhibition of growth at 10 µM [21]: 34%; inhibition of growth at 10 µM [22]: 40%; inhibition of growth at 10 µM [23]: 45%; inhibition of growth at 10 µM [24]: 48%; inhibition of growth at 10 µM [25]: 74%; inhibition of growth at 10 µM [26]: 59%; inhibition of growth at 10 µM [27]: 62%; inhibition of growth at 10 µM [28]: < 30%; inhibition of growth at 10 µM [29]: 48%; inhibition of growth at 10 µM [30]: 50%; inhibition of growth at 10 µM [31]: < 30%; inhibition of growth at 10 µM [32]: 49%; inhibition of growth at 10 µM [33]: 40%; inhibition of growth at 10 µM [34]: 52%; inhibition of growth at 10 µM [35]: 43%; inhibition of growth at 10 µM [36]: 61% |
| COc1ccc(Cc2nnc(Nc3ccc(Cl)cc3)c3ccccc23)cc1 | < 30% | 50% | < 30% | 42% | 47% | 52% | 48% | 46% | 42% | 37% | 36% | 69% | 50% | 40% | 45% | 30% | 68% | 53% | 30% | < 30% | inhibition of growth at 10 µM [21]: 35%; inhibition of growth at 10 µM [22]: 39%; inhibition of growth at 10 µM [23]: 33%; inhibition of growth at 10 µM [24]: 50%; inhibition of growth at 10 µM [25]: 45%; inhibition of growth at 10 µM [26]: 44%; inhibition of growth at 10 µM [27]: 40%; inhibition of growth at 10 µM [28]: 58%; inhibition of growth at 10 µM [29]: 36%; inhibition of growth at 10 µM [30]: 48%; inhibition of growth at 10 µM [31]: < 30%; inhibition of growth at 10 µM [32]: 38%; inhibition of growth at 10 µM [33]: 35%; inhibition of growth at 10 µM [34]: 46%; inhibition of growth at 10 µM [35]: 38%; inhibition of growth at 10 µM [36]: 51% |
| COc1ccc(Cc2nnc(Nc3cccc(Cl)c3)c3ccccc23)cc1 | 32% | 34% | < 30% | < 30% | < 30% | < 30% | 45% | 35% | 30% | < 30% | 39% | 89% | 33% | < 30% | < 30% | < 30% | 61% | 34% | < 30% | < 30% | inhibition of growth at 10 µM [21]: < 30%; inhibition of growth at 10 µM [22]: < 30%; inhibition of growth at 10 µM [23]: < 30%; inhibition of growth at 10 µM [24]: 31%; inhibition of growth at 10 µM [25]: 34%; inhibition of growth at 10 µM [26]: 41%; inhibition of growth at 10 µM [27]: 45%; inhibition of growth at 10 µM [28]: < 30%; inhibition of growth at 10 µM [29]: < 30%; inhibition of growth at 10 µM [30]: 32%; inhibition of growth at 10 µM [31]: < 30%; inhibition of growth at 10 µM [32]: 50%; inhibition of growth at 10 µM [33]: < 30%; inhibition of growth at 10 µM [34]: < 30%; inhibition of growth at 10 µM [35]: 37%; inhibition of growth at 10 µM [36]: 42% |
